The structures appear in SMILES notation. Values after ≈ are worked out from the molar mass of the structure shown.

What all share (assay type): functional
Assay [1] concerns Klebsiella pneumoniae. In words: Antimicrobial activity against aac(6')-Ib-cr-positive Klebsiella pneumoniae WH99T harboring qnrB gene by agar dilution method in presence of Tazobactam. The gist of the method: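 Transconjugants were made by conjugating a qnr/aac(6')-Ib-cr donor with azide-resistant E. coli J53. Selection used Trypticase soy agar with sodium azide 150 µg/ml and sulfamethoxazole 180 µg/ml. […] MICs were read by CLSI agar dilution (M7-A7) and interpreted per M100-S17.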
On the technique in general: In agar dilution, organisms are placed on agar that contains the substance at set levels.

The test system of assay [2] is Enterobacter cloacae. In words: Antimicrobial activity against aac(6')-Ib-cr-negative Enterobacter cloacae SH39 harboring GyrA S83I, ParC S80I mutant, wild-type GyrB and qnrA genes by agar dilution method in presence of Tazobactam. The gist of the method: (§1)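 MICs were determined by the CLSI agar dilution method (M7-A7) and interpreted against CLSI M100-S17 breakpoints.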

For assay [3], the system named is Enterobacter cloacae. Kind of assay: Antimicrobial activity against aac(6')-Ib-cr-positive Enterobacter cloacae FJ63 harboring GyrA S83I, GyrA D87A, ParC S80I mutant, wild-type GyrB and qnrS genes by agar dilution method in presence of Tazobactam. The gist of the method:
as §1

Assay [4] concerns Enterobacter cloacae. In words: Antimicrobial activity against aac(6')-Ib-cr-negative Enterobacter cloacae FJ61T harboring qnrS gene by agar dilution method in presence of Tazobactam. The gist of the method:
as §1

The test system of assay [5] is Klebsiella pneumoniae. In words: Antimicrobial activity against aac(6')-Ib-cr-positive Klebsiella pneumoniae GZ40 harboring GyrA S83I, ParC S80I mutant, wild-type GyrB and qnrB genes by agar dilution method in presence of Tazobactam. The gist of the method: as §1
Assay [6] concerns Citrobacter freundii. Kind of assay: Antimicrobial activity against aac(6')-Ib-cr-positive Citrobacter freundii JN1 harboring GyrA T83I, ParC S80I mutant, wild-type GyrB and qnrA genes by agar dilution method in presence of Tazobactam. The essentials:
(§2)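 MICs were determined by CLSI agar dilution (M7-A7) and interpreted by CLSI M100-S17 breakpoints. The curator's line names the β-lactamase inhibitor added.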

Assay [7] relates to Enterobacter cloacae. Kind of assay: Antimicrobial activity against aac(6')-Ib-cr-positive Enterobacter cloacae FJ63T harboring qnrS gene by agar dilution method in presence of Tazobactam. The essentials:
as §1

Assay [8] concerns Klebsiella pneumoniae. In words: Antimicrobial activity against aac(6')-Ib-cr-negative Klebsiella pneumoniae SY22T harboring qnrS gene by agar dilution method in presence of Tazobactam. The gist of the method: as §1
The subject of assay [9] is Enterobacter cloacae. Kind of assay: Antimicrobial activity against aac(6')-Ib-cr-negative Enterobacter cloacae GZ51T harboring qnrA gene by agar dilution method in presence of Tazobactam. The gist of the method:
as §1

The subject of assay [10] is Citrobacter freundii. In words: Antimicrobial activity against aac(6')-Ib-cr-negative Citrobacter freundii JN64 harboring GyrA T83I, wild-type ParC, GyrB and qnrA genes by agar dilution method in presence of Tazobactam. The gist of the method:
as §1

The subject of assay [11] is Enterobacter cloacae. In words: Antimicrobial activity against aac(6')-Ib-cr-negative Enterobacter cloacae GZ47T harboring qnrB gene by agar dilution method in presence of clavulanic acid. The essentials:
as §1

The subject of assay [12] is Enterobacter cloacae. Kind of assay: Antimicrobial activity against aac(6')-Ib-cr-negative Enterobacter cloacae FJ61T harboring qnrS gene by agar dilution method in presence of clavulanic acid. The gist of the method: (§3)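 Transconjugants came from conjugation of qnr and/or aac(6')-Ib-cr-carrying donors with azide-resistant E. coli J53. […] MICs were determined by CLSI agar dilution (M7-A7) and interpreted by M100-S17.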

Assay [13] has as its system Klebsiella pneumoniae. Kind of assay: Antimicrobial activity against aac(6')-Ib-cr-positive Klebsiella pneumoniae WH99T harboring qnrB gene by agar dilution method in presence of clavulanic acid. The essentials: as §3
Assay [14] deals with Citrobacter freundii. In words: Antimicrobial activity against aac(6')-Ib-cr-positive Citrobacter freundii TJ15 harboring GyrA T83I, ParC S80I mutant, wild-type GyrB, qnrB genes by agar dilution method. The gist of the method: as §1
The test system of assay [15] is Enterobacter cloacae. In words: Antimicrobial activity against aac(6')-Ib-cr-negative Enterobacter cloacae SH39 harboring GyrA S83I, ParC S80I mutant, wild-type GyrB and qnrA genes by agar dilution method.
Assay [16] concerns Enterobacter cloacae. In words: Antimicrobial activity against aac(6')-Ib-cr-negative Enterobacter cloacae WH42 harboring wild-type GyrA, ParC, GyrB and qnrA genes by agar dilution method in presence of clavulanic acid. The gist of the method:
as §1

The subject of assay [17] is Citrobacter freundii. In words: Antimicrobial activity against aac(6')-Ib-cr-positive Citrobacter freundii JS33T harboring qnrA gene by agar dilution method in presence of clavulanic acid. The essentials: as §3
In assay [18] the test system is Enterobacter cloacae. In words: Antimicrobial activity against aac(6')-Ib-cr-negative Enterobacter cloacae GZ47 harboring qnrB and qnrS genes by agar dilution method in presence of clavulanic acid. The essentials:
(§4)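 MICs measured by CLSI agar dilution (M7-A7) and interpreted against CLSI M100-S17 breakpoints. Strains were clinical Enterobacteriaceae isolates or the azide-resistant E. coli J53 recipient.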

For assay [19], the system named is Citrobacter freundii. Kind of assay: Antimicrobial activity against aac(6')-Ib-cr-positive Citrobacter freundii TJ15T harboring wild-type GyrA, ParC, GyrB genes by agar dilution method in presence of clavulanic acid. The essentials: as §1
The subject of assay [20] is Klebsiella pneumoniae. In words: Antimicrobial activity against aac(6')-Ib-cr-positive Klebsiella pneumoniae JN132 harboring GyrA S83I, ParC S80I mutant, wild-type GyrB and qnrB genes by agar dilution method. The gist of the method: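 MICs were determined on clinical isolates by CLSI agar dilution (M7-A7) and interpreted against CLSI M100-S17 breakpoints.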
The subject of assay [21] is Enterobacter cloacae. Kind of assay: Antimicrobial activity against aac(6')-Ib-cr-negative Enterobacter cloacae WH42T harboring qnrA gene by agar dilution method in presence of clavulanic acid. The essentials:
as §3

For assay [22], the system named is Klebsiella pneumoniae. Kind of assay: Antimicrobial activity against aac(6')-Ib-cr-negative Klebsiella pneumoniae SY22 harboring GyrA S83I, ParC S80I mutant, wild-type GyrB and qnrS genes by agar dilution method. The essentials: as §1
In assay [23] the test system is Enterobacter cloacae. In words: Antimicrobial activity against aac(6')-Ib-cr-negative Enterobacter cloacae GZ51 harboring qnrA gene by agar dilution method in presence of clavulanic acid. The essentials: as §2
Assay [24] concerns Enterobacter cloacae. In words: Antimicrobial activity against aac(6')-Ib-cr-negative Enterobacter cloacae GZ51T harboring qnrA gene by agar dilution method.
Assay [25] relates to Escherichia coli. In words: Antimicrobial activity against aac(6')-Ib-cr-positive Escherichia coli FJ3 harboring GyrA S83L, ParC S80R mutant, wild-type GyrB and qnrB genes by agar dilution method in presence of clavulanic acid. The gist of the method: as §2
Assay [26] relates to Klebsiella pneumoniae. In words: Antimicrobial activity against aac(6')-Ib-cr-positive Klebsiella pneumoniae WH99 harboring wild-type GyrA, ParC, GyrB and qnrB genes by agar dilution method in presence of clavulanic acid. The essentials: as §4
Assay [27] relates to Enterobacter cloacae. Kind of assay: Antimicrobial activity against aac(6')-Ib-cr-negative Enterobacter cloacae FJ61 harboring GyrA S83I, GyrA D87A, ParC S80I mutant, wild-type GyrB and qnrS genes by agar dilution method in presence of clavulanic acid. The gist of the method:
as §4

The subject of assay [28] is Klebsiella pneumoniae. In words: Antimicrobial activity against aac(6')-Ib-cr-positive Klebsiella pneumoniae GZ40T harboring qnrB gene by agar dilution method in presence of clavulanic acid. The gist of the method:
as §3

For assay [29], the system named is Klebsiella pneumoniae. In words: Antimicrobial activity against aac(6')-Ib-cr-positive Klebsiella pneumoniae GZ40 harboring GyrA S83I, ParC S80I mutant, wild-type GyrB and qnrB genes by agar dilution method. The gist of the method: as §1
Assay [30] relates to Enterobacter cloacae. Kind of assay: Antimicrobial activity against aac(6')-Ib-cr-negative Enterobacter cloacae FJ67T harboring qnrS gene by agar dilution method.
Assay [31] has as its system Escherichia coli. Kind of assay: Antimicrobial activity against aac(6')-Ib-cr-positive Escherichia coli FJ3T harboring wild-type GyrA, ParC, GyrB and qnrB genes by agar dilution method in presence of clavulanic acid. The gist of the method:
as §3

The subject of assay [32] is Enterobacter cloacae. Kind of assay: Antimicrobial activity against aac(6')-Ib-cr-negative Enterobacter cloacae GZ47T harboring qnrB gene by agar dilution method.

Broadly, the MIC is the least concentration at which growth counts as inhibited. In the case of `CCN1CCN(C(=O)N[C@@H](C(=O)N[C@@H]2C(=O)N3[C@@H]2SC(C)(C)[C@@H]3C(=O)O)c2ccccc2)C(=O)C1=O` [PIPERACILLIN], the MIC is 2 mg/L in the assay with Klebsiella pneumoniae [1]; 2 mg/L in the assay with Enterobacter cloacae [2]; more than 256 mg/L in the assay with Enterobacter cloacae [3]; 1 mg/L with Enterobacter cloacae [4]; more than 256 mg/L in the assay on Klebsiella pneumoniae [5]; 16 mg/L in the assay on Citrobacter freundii [6]. For the same compound, the minimal inhibitory concentration (MIC) in the assay on Enterobacter cloacae [7] was 2 mg/L; with Klebsiella pneumoniae [8] it was 1 mg/L; with Enterobacter cloacae [9] it was 2 mg/L; in the assay with Citrobacter freundii [10], more than 256 mg/L.

Take `CO/N=C(\C(=O)N[C@@H]1C(=O)N2C(C(=O)O)=C(COC(C)=O)CS[C@H]12)c1csc(N)n1` [CEFOTAXIME]: the MIC in the assay on Enterobacter cloacae [11] turned out to be 0.5 mg/L; in the assay on Enterobacter cloacae [12] it was 0.032 mg/L; with Klebsiella pneumoniae [13] it was 0.064 mg/L; in the assay with Citrobacter freundii [14] it was 1 mg/L (≈ 2.2 µM); against Enterobacter cloacae [15], 4 mg/L (≈ 8.78 µM); in the assay with Enterobacter cloacae [16], 256 mg/L. Besides, the MIC in the assay on Citrobacter freundii [17] stood at 0.032 mg/L; in the assay with Enterobacter cloacae [18] it was 8 mg/L; in the assay with Citrobacter freundii [19] it was 0.125 mg/L; against Klebsiella pneumoniae [20] it was 32 mg/L (≈ 70.3 µM); in the assay with Enterobacter cloacae [21] it was 0.032 mg/L; in the assay on Klebsiella pneumoniae [22], 2 mg/L (≈ 4.39 µM). For the same compound, the MIC was found to be 32 mg/L in the assay on Enterobacter cloacae [23]; 32 mg/L (≈ 70.3 µM) against Enterobacter cloacae [24]; 0.032 mg/L with Escherichia coli [25]; 64 mg/L in the assay on Klebsiella pneumoniae [26]; 8 mg/L in the assay on Enterobacter cloacae [27]; 0.032 mg/L with Klebsiella pneumoniae [28]. Further, the MIC in the assay with Klebsiella pneumoniae [29] was more than 256 mg/L; in the assay with Enterobacter cloacae [30], 64 mg/L (≈ 141 µM); with Escherichia coli [31] it was 0.032 mg/L; in the assay with Enterobacter cloacae [32] it was 0.25 mg/L (≈ 0.549 µM).

Values taken from ChEMBL document CHEMBL1275556, “High prevalence of plasmid-mediated quinolone resistance genes qnr and aac(6')-Ib-cr in clinical isolates of Enterobacteriaceae from nine teaching hospitals in China” (2008).
